Measurements reported in ChEMBL document CHEMBL1156846, “Remote functionalization of SCH 39166: discovery of potent and selective benzazepine dopamine D1 receptor antagonists” (Bioorg Med Chem Lett, 2010).
pKi: −log10 of the molar value.

Experiments:
D(4) dopamine receptor = biological target: T1, D(4) dopamine receptor (Homo sapiens, UniProt P21917); assay: Displacement of radioligand from dopamine D4 receptor expressed in mouse LTK cells by scintillation counting; assay type: cell-based
T1 sequence (P21917 whole entry): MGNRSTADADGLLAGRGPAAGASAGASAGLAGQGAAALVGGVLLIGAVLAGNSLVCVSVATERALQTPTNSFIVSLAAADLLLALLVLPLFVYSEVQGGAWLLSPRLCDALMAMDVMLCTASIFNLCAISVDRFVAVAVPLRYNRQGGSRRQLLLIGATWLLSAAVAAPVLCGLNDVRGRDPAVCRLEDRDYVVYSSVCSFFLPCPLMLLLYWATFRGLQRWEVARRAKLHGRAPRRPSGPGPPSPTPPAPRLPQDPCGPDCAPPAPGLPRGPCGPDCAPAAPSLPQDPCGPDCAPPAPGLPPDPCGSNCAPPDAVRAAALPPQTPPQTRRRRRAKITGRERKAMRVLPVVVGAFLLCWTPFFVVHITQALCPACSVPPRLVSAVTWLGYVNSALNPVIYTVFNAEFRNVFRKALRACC
Procedure, shortened: (§1)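 Ki came from equilibrium radioligand binding. Bound and free radioligand were separated by rapid filtration, and bound counts were measured by liquid scintillation. Standard error was 10%, and assay-to-assay variability was under twofold.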

D(2) dopamine receptor = D(2) dopamine receptor (Homo sapiens, UniProt P14416); assay: Displacement of [3H]methylspiperon from dopamine D2 receptor expressed in mouse LTK cells by scintillation counting; assay type: cell-based
Chain of D(2) dopamine receptor (P14416 whole entry): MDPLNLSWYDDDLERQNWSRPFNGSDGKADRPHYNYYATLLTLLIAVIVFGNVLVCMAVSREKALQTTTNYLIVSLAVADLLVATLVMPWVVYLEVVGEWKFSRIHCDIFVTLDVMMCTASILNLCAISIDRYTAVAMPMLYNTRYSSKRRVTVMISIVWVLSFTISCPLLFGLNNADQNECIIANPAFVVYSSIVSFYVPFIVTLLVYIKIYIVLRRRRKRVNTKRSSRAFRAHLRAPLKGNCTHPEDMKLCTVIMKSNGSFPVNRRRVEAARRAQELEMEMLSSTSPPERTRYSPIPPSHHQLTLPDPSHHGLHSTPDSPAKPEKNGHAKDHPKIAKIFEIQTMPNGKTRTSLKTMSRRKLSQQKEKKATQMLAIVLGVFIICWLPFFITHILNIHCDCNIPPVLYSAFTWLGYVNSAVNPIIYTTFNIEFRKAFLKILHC

D(1A) dopamine receptor = D(1A) dopamine receptor (Homo sapiens, UniProt P21728); assay: Displacement of [3H]SCh23390 from dopamine D1 receptor expressed in mouse LTK cells by scintillation counting; assay type: cell-based
Chain of D(1A) dopamine receptor (P21728 whole entry): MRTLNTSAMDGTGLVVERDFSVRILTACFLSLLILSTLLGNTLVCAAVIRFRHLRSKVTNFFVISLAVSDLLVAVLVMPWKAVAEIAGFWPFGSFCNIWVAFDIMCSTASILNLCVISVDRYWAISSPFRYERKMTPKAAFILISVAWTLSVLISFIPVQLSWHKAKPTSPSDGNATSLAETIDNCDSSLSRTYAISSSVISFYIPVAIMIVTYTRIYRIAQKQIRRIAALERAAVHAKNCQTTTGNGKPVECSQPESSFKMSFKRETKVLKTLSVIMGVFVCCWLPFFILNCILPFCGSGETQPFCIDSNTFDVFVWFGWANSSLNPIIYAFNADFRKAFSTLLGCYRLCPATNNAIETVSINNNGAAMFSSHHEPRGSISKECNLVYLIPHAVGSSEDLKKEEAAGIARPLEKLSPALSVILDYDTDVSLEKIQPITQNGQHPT

D(1B) dopamine receptor = D(1B) dopamine receptor (Homo sapiens, UniProt P21918); assay: Displacement of radioligand from dopamine D5 receptor expressed in mouse LTK cells by scintillation counting; assay type: cell-based; procedure, shortened: as §1
Chain of D(1B) dopamine receptor (P21918 whole entry): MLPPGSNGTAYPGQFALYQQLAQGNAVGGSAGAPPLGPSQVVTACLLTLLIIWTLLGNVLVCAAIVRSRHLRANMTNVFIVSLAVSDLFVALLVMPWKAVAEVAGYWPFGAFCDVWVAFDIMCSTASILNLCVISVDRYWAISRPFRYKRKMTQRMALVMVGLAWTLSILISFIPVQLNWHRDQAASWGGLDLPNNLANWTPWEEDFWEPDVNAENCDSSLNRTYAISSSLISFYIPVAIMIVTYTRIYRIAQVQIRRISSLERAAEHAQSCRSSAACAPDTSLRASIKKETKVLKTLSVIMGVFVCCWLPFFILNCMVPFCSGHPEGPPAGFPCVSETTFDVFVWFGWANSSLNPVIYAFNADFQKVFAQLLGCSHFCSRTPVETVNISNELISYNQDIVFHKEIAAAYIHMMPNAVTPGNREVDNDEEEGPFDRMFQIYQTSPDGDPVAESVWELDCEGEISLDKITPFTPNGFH

Rattus norvegicus = assay: AUC (0 to 6 hrs) in Sprague-Dawley rat at 10 mg/kg, po; assay type: ADME, organism-based, Plasma; parameters: time < 6 hr, dose 10 mg/kg, route oral; settings: in vivo
Procedure, shortened: (§2)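 Two male Sprague–Dawley rats received 10 mg/kg orally under a cassette-accelerated rapid rat protocol. Blood was sampled at several time points, and values came from pooled samples. […] Individual plasma levels were generally within ±25% of the average.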

[1] = Tmax in Sprague-Dawley rat at 10 mg/kg, po; assay type: ADME, organism-based; parameters: dose 10 mg/kg, route oral; settings: in vivo; procedure, shortened: as §2
[2] = Cmax in Sprague-Dawley rat at 10 mg/kg, po; assay type: ADME, organism-based; parameters: dose 10 mg/kg, route oral; settings: in vivo; procedure, shortened: as §2

Row | Structure (SMILES) | pKi (D(4) dopamine receptor) | pKi (D(2) dopamine receptor) | pKi (D(1A) dopamine receptor) | pKi (D(1B) dopamine receptor) | AUC (Rattus norvegicus) | Tmax [1] | Cmax [2]
1 | CCO/N=C/c1cccc2c1CC[C@H]1[C@H]2c2cc(O)c(Cl)cc2CCN1C | 5.23 | 6.66 | 8.74 | 8.00 | – | – | –
2 | CN1CCc2cc(Cl)c(O)cc2[C@H]2c3cccc(/C=N/OCc4ccccc4)c3CC[C@@H]21 | 5.08 | 7.16 | 9.70 | 8.60 | – | – | –
3 | CN1CCc2cc(Cl)c(O)cc2[C@H]2c3cccc(C#N)c3CC[C@@H]21 | 5.00 | 5.88 | 8.55 | 7.05 | – | – | –
4 | CN1CCc2cc(Cl)c(O)cc2[C@H]2c3cccc(-c4cccc(C#N)c4)c3CC[C@@H]21 | 5.00 | 6.23 | 9.22 | 8.47 | – | – | –
5 | CN1CCc2cc(Cl)c(O)cc2[C@H]2c3cccc(Br)c3CC[C@@H]21 | 5.00 | 5.77 | 8.52 | 8.12 | – | – | –
6 | CN1CCc2cc(Cl)c(O)cc2[C@H]2c3cccc(-c4cccc(OC(F)(F)F)c4)c3CC[C@H]21 | – | 5.79 | 8.64 | – | – | – | –
7 | CN1CCc2cc(Cl)c(O)cc2[C@H]2c3cccc(C=O)c3CC[C@@H]21 | 5.22 | 5.86 | 8.59 | 8.48 | – | – | –
8 | CN1CCc2cc(Cl)c(O)cc2[C@H]2c3ccccc3CC[C@@H]21 [ECOPIPAM] | 5.26 | – | – | 8.70 | 156 µg·h/mL | – | –
9 | CN(C)c1ccc(-c2cccc3c2CC[C@H]2[C@H]3c3cc(O)c(Cl)cc3CCN2C)cc1 | – | 7.92 | 9.15 | – | – | – | –
10 | CN1CCc2cc(Cl)c(O)cc2[C@H]2c3cccc(-c4cccc(F)c4)c3CC[C@@H]21 | – | 6.65 | 9.40 | – | – | – | –
11 | CN1CCc2cc(Cl)c(O)cc2[C@H]2c3cccc(CO)c3CC[C@@H]21 | 5.20 | 5.78 | 8.70 | 8.13 | – | – | –
12 | CO/N=C/c1cccc2c1CC[C@H]1[C@H]2c2cc(O)c(Cl)cc2CCN1C | 5.12 | 6.32 | 8.36 | 7.66 | – | – | –
13 | CN1CCc2cc(Cl)c(O)cc2[C@H]2c3cccc(-c4ccccc4)c3CC[C@@H]21 | – | 7.10 | – | – | – | – | –
14 | CN1CCc2cc(Cl)c(O)cc2[C@H]2c3cccc(/C=N/O)c3CC[C@@H]21 | 5.36 | 6.05 | 8.80 | 8.48 | – | – | –
15 | COc1ccc(-c2cccc3c2CC[C@H]2[C@H]3c3cc(O)c(Cl)cc3CCN2C)cc1 | 5.00 | 6.26 | 9.15 | 8.21 | 76 µg·h/mL | 2 h | 18 ng/mL
16 | CN1CCc2cc(Cl)c(O)cc2[C@H]2c3cccc(C(=O)O)c3CC[C@@H]21 | – | 6.38 | 7.42 | – | – | – | –
17 | CN1CCc2cc(Cl)c(O)cc2[C@H]2c3cccc(-c4ccc(CO)cc4)c3CC[C@@H]21 | – | 7.05 | 9.15 | – | – | – | –
18 | CN1CCc2cc(Cl)c(O)cc2[C@H]2c3cccc(-c4cccs4)c3CC[C@@H]21 | 5.00 | 7.03 | – | 8.72 | 353 µg·h/mL | 2 h | 90 ng/mL
19 | CN1CCc2cc(Cl)c(O)cc2[C@H]2c3cccc(-c4ccncc4)c3CC[C@@H]21 | 5.30 | 6.12 | – | 7.98 | 75 µg·h/mL | 0.5 h | 43 ng/mL
20 | CN1CCc2cc(Cl)c(O)cc2[C@H]2c3cccc(O)c3CC[C@@H]21 | 5.40 | 6.36 | – | 8.85 | – | – | –
21 | COC(=O)c1cccc2c1CC[C@H]1[C@H]2c2cc(O)c(Cl)cc2CCN1C | 5.32 | 6.03 | 8.64 | 8.43 | – | – | –
22 | CN1CCc2cc(Cl)c(O)cc2[C@H]2c3cccc(-c4cc(F)cc(F)c4)c3CC[C@@H]21 | – | 6.51 | 9.05 | – | – | – | –
23 | CN1CCc2cc(Cl)c(O)cc2[C@H]2c3cccc(-c4cccc([N+](=O)[O-])c4)c3CC[C@@H]21 | 5.00 | 6.21 | 9.22 | 8.33 | – | – | –
24 | CN1CCc2cc(Cl)c(O)cc2[C@H]2c3cccc(/C=N/Oc4ccccc4)c3CC[C@@H]21 | 5.00 | 6.91 | 9.00 | 8.68 | – | – | –
25 | CN1CCc2cc(Cl)c(O)cc2[C@H]2c3cccc(-c4ccc5[nH]ccc5c4)c3CC[C@@H]21 | – | 7.29 | 9.22 | – | – | – | –
26 | CN1CCc2cc(Cl)c(O)cc2[C@H]2c3cccc(N4CCCC4=O)c3CC[C@@H]21 | 5.00 | 5.86 | 8.51 | 7.57 | – | – | –
